This note sets out measurements from ChEMBL document CHEMBL1122644, “Ring-substituted 1,2-dialkylated 1,2-bis(hydroxyphenyl)ethanes. 2. Synthesis and estrogen receptor binding affinity of 4,4'-, 5,5'-, and 6,6'-disubstituted metahexestrols” (J Med Chem, 1984).

Some results are limits rather than exact numbers.

The target in assay [1] is Estrogen receptor (Bos taurus) (UniProt Q9XSB5+P49884). Description: Relative binding affinity for calf uterine estrogen receptor is the ratio of molar concentrations of 17-beta-estradiol and compound required to decrease amount of bound [3H]-E2 by 50% X 100. The assay is classed as protein assay. The gist of the method:
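Calf uterine cytosol incubated with [3H]estradiol and competitor at 4 °C for 16 h. Free ligand removed with dextran-coated charcoal, then centrifuged and a supernatant aliquot counted. Six competitor concentrations chosen to span 50% competition on a semilog plot. Molar concentrations of unlabeled estradiol and test compound giving 50% reduction in binding were read from the plot.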

In assay [2] the target is T1, Estrogen receptor (Mus musculus) (UniProt O08537+P19785). In words: Anti-estrogenic activity in mouse uterotrophic assay at 0 ug. Details: unit not given here. The assay is classed as functional. The method in brief:
(§1)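 Immature female NMRI mice, 20 days old (14.5 ± 1.2 g), randomized into groups of 10. Test compound in olive oil (0.1 mL) given subcutaneously daily for 3 days alongside estrone stimulation. Uteri removed 24 h after last injection, fixed in Bouin's solution, washed, dried and weighed. Readout is inhibition of estrone-stimulated uterine growth.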

Assay [3] concerns the target T1, Estrogen receptor (Mus musculus). Description: (§2) Anti-estrogenic activity in mouse uterotrophic assay at 1 ug. Type of assay: functional. The arrangement: unit not given here. The gist of the method:
as §1

For assay [4] the target is unchanged. In words: Anti-estrogenic activity in mouse uterotrophic assay at 10 ug. Type of assay: functional. The arrangement: unit not given here. The gist of the method: as §1
The target is the same in assay [5]. In words: Anti-estrogenic activity in mouse uterotrophic assay at 100 ug. Type of assay: functional. Details: unit not given here. The method in brief:
as §1

Assay [6] has the same target. Description: Estrogenic activity in mouse uterotrophic assay at 0 ug. Type of assay: functional. The arrangement: unit not given here. The method in brief:
(§3)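 Uterotrophic test in 20-day-old immature female NMRI mice (14.5 ± 1.2 g), 10 per group. Daily s.c. injections of compound in 0.1 mL olive oil for 3 days. Uteri excised 24 h after final dose, Bouin-fixed, washed, dried and weighed to measure stimulation of uterine growth.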

Assay [7] shares this target. Description: Estrogenic activity in mouse uterotrophic assay at 1 ug. The assay is classed as functional. The gist of the method: as §3
Assay [8] shares this target. In words: Estrogenic activity in mouse uterotrophic assay at 10 ug. The assay is classed as functional. Details: unit not given here. The method in brief: as §3
For assay [9] the target is unchanged. In words: Estrogenic activity in mouse uterotrophic assay at 100 ug. The assay is classed as functional. Details: unit not given here. The method in brief: as §3
Assay [10] shares this target. In words: Estrogenic activity in mouse uterotrophic assay at 1000 ug. Details: unit not given here. Type of assay: functional. The gist of the method:
as §3

For assay [11] the target is unchanged. Description: Estrogenic activity in mouse uterotrophic assay at 0.1 ug. Type of assay: functional. The gist of the method:
as §3

Assay [12] has the same target. Description: Estrogenic activity in mouse uterotrophic assay at 0.5 ug. Type of assay: functional. The gist of the method:
as §3

Assay [13] has the same target. Description: Estrogenic activity in mouse uterotrophic assay at 5 ug. Type of assay: functional. The method in brief: as §3
Assay [14] has the same target. Description: Estrogenic activity in mouse uterotrophic assay at 50 ug. Type of assay: functional. The method in brief: as §3
The target is the same in assay [15]. In words: Anti-estrogenic activity as inhibition of estrone-stimulated uterine growth in mice at 100 mg/kg. Type of assay: functional, organism-based. Details: dose 100 mg/kg. The gist of the method: as §1
For assay [16] the target is unchanged. Description: Anti-estrogenic activity as inhibition of estrone-stimulated uterine growth in mice at 10 mg/kg. Details: dose 10 mg/kg. Type of assay: functional, organism-based. The method in brief:
as §1

For assay [17] the target is unchanged. In words: Anti-estrogenic activity as inhibition of estrone-stimulated uterine growth in mice at 1 mg/kg. The assay is classed as functional, organism-based. The arrangement: dose 1 mg/kg. The method in brief:
as §1

For assay [18] the target is unchanged. Described as §2. Type of assay: functional. The gist of the method: as §1

T1 sequence (O08537 whole entry, looked up): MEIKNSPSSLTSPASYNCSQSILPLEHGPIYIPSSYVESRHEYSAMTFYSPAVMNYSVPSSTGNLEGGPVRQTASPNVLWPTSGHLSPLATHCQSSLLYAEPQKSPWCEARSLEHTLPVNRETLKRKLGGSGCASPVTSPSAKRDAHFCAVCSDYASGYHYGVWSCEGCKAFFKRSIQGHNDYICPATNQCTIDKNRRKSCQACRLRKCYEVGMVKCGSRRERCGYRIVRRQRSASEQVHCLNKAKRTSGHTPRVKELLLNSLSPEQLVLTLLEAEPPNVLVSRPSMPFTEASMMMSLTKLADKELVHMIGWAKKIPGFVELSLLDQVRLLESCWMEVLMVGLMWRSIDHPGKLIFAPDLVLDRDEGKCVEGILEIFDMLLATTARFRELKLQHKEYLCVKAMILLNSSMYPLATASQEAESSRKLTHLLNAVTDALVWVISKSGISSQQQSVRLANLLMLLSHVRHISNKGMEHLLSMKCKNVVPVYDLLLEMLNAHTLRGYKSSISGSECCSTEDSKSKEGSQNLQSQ
T1 sequence (P19785 whole entry, looked up): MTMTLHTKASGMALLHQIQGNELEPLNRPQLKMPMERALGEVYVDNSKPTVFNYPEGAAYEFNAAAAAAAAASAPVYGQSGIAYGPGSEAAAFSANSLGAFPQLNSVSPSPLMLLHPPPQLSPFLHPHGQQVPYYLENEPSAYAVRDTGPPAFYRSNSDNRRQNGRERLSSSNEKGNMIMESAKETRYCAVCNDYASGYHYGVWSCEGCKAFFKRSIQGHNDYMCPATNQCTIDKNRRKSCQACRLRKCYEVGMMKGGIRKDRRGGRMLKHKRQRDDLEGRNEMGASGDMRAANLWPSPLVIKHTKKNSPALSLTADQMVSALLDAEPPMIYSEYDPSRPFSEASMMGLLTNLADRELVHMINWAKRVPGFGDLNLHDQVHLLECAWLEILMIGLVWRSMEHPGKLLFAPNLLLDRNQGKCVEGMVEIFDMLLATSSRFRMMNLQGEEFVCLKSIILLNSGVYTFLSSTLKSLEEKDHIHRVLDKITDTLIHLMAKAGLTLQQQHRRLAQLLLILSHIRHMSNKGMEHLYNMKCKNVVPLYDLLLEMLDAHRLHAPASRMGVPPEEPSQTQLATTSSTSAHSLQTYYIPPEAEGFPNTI

Take `CCC(c1ccc(O)cc1C)C(CC)c1ccc(O)cc1C` (stereo not drawn): the RBA in assay [1] stood at 8.5.

In the case of `CCC(c1ccc(O)c(I)c1)C(CC)c1ccc(O)c(I)c1` (stereo not drawn), the RBA in assay [1] came to 0.17.

As to `CCC(c1ccc(O)c(CO)c1)C(CC)c1ccc(O)c(CO)c1` (stereo not drawn), in [1], the RBA was 0.71.

`CCc1ccc(C(CC)C(CC)c2ccc(CC)c(O)c2)cc1O` (stereo not drawn): the RBA in assay [1] came out at 0.04.

For `CCC(c1cc(O)cc(O)c1)C(CC)c1cc(O)cc(O)c1` (stereo not drawn), the RBA in assay [1] stood at 0.01.

As to `CCC(c1ccc(COC)c(O)c1)C(CC)c1ccc(COC)c(O)c1` (stereo not drawn), the RBA in assay [1] is 0.03.

For the compound `CCC(c1cc(O)cc(Cl)c1)C(CC)c1cc(O)cc(Cl)c1` (stereo not drawn), in assay [1], the RBA was determined as 0.03.

`CCC(c1cc(O)ccc1Cl)C(CC)c1cc(O)ccc1Cl` (stereo not drawn): the RBA in assay [1] came to 4.2. Moreover, the Activity in assay [2] turned out to be 13.7; in [3], 40.6; in [4], 41; in assay [5], 41.5; in assay [6], 13.7; in assay [7], 25.1. Further, the Activity in assay [8] turned out to be 47.8; in [9] it was 41.6; in assay [10], 38.5; in assay [11], 16.7.

Consider `CCC(c1ccc(O)c(Br)c1)C(CC)c1ccc(O)c(Br)c1` (stereo not drawn), for which the RBA in assay [1] was 0.25.

With `CCC(c1ccc(O)cc1F)C(CC)c1ccc(O)cc1F` (stereo not drawn), the RBA in assay [1] came out at 6.5.

The term inhibition denotes the change of the read-out against control, counted positive when it falls. For `CCC(c1cc(O)ccc1C)C(CC)c1cc(O)ccc1C` (stereo not drawn), the RBA in assay [1] was 15. Besides, the Activity in assay [2] was determined as 13.7; in assay [3], 27.2; in assay [4], 25.4; in assay [5], 31; in [6] it was 13.7; in [12] it was 13.3. The Activity came out at 37.5 in assay [8]; 52.1 in [9]; 50.5 in [10]; 19.8 in [13]; 41.9 in assay [14]. Also, the inhibition stood at 22% in assay [15], 47% in assay [16] and 39% in [17].

For the compound `CCC(c1cc(O)ccc1F)C(CC)c1cc(O)ccc1F` (stereo not drawn), in assay [1], the RBA stood at 7. In addition, the Activity in assay [2] turned out to be 13.7; in [4] it was 38.9; in [5], 41.2; in assay [18], 37.8; in [6] it was 13.1; in assay [7], 15.5. The Activity in assay [8] is 23.2; in assay [9], 39; in assay [10], 34.6.

Consider `CCOCc1cc(C(CC)C(CC)c2ccc(O)c(COCC)c2)ccc1O` (stereo not drawn), for which the RBA in assay [1] worked out at 0.18.

As for `CCC(c1ccc(O)c(N(C)C)c1)C(CC)c1ccc(O)c(N(C)C)c1` (stereo not drawn), the RBA in [1] was less than 0.01.

On to `CCC(c1ccc(CO)c(O)c1)C(CC)c1ccc(CO)c(O)c1` (stereo not drawn), for which the RBA in assay [1] stood at 0.03.

With `CCC(c1ccc(O)c(COC)c1)C(CC)c1ccc(O)c(COC)c1` (stereo not drawn), the RBA in assay [1] amounted to 0.55.

`CCC(c1ccc(O)cc1Cl)C(CC)c1ccc(O)cc1Cl` (stereo not drawn): the RBA in assay [1] was 2.2.

Regarding `CCOCc1ccc(C(CC)C(CC)c2ccc(COCC)c(O)c2)cc1O` (stereo not drawn), in [1], the RBA is less than 0.01.

In the case of `CCC(c1ccc(C(C)=O)c(O)c1)C(CC)c1ccc(C(C)=O)c(O)c1` (stereo not drawn), the RBA in [1] is less than 0.01.

As to `CCC(c1cc(O)ccc1O)C(CC)c1cc(O)ccc1O` (stereo not drawn), in [1], the RBA was less than 0.01.
